Consider nine compounds from ChEMBL document CHEMBL1144710, “epigenetic multiple ligands: mixed histone/protein methyltransferase, acetyltransferase, and class III deacetylase (sirtuin) inhibitors” (J Med Chem, 2008).

Active and inactive are the calls of the source. Unless noted, the calls are words filed in the database; no cut-off is given here.

For orientation: inhibition means the drop in the measured response relative to a control, in per cent. In general, IC50 refers to the midpoint of a concentration-inhibition curve.

In experiment [1] the test system is U-937. Kind of experiment: Induction of granulocytic differentiation in human U937 cells assessed as CD11c expression at 5 uM after 30 hrs. The format is functional. An outline of the steps: (§1)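 U937 cells treated for 30 h, then stained with PE-conjugated CD11c (PE mouse IgG1 as control) for 30 min at 4 °C in the dark and resuspended in PBS with PI (0.25 µg/mL). Read-out is percent CD11c-positive/PI-negative cells, with dead PI-positive cells excluded. Coloured compounds limited the top dose to 5 µM or lower.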

Experiment [2] deals with U-937. In words: Induction of apoptosis in human U937 cells at 25 uM after 30 hrs. The format is functional. An outline of the steps: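 Apoptosis read as caspase 3 activation by FACS, in U937 cells (RPMI, 10% fetal calf serum, 200000 cells/mL) exposed to 25 µM for 30 h.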
The subject of experiment [3] is U-937. Kind of experiment: Inhibition of histone H3R17 methylation in human U937 cells at 50 uM after 24 hrs. The experiment is classed as functional, cell-based. An outline of the steps: (§2)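 U937 cells treated at 50 µM for 24 h. Histones extracted with Triton buffer, then 0.2 M HCl overnight at 4 °C. 3–10 µg run on 15% SDS-PAGE and immunoblotted with anti-monomethyl-H3K4, monomethyl-H4R3 or dimethyl-H3R17 (1:500, overnight 4 °C), ECL detection. Loading controls: total H4 (H3K4), Ponceau Red (Arg marks).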

For experiment [4], the target named is T1, NAD-dependent protein deacetylase sirtuin-1 (Homo sapiens) (UniProt Q96EB6).
T1 sequence (whole entry): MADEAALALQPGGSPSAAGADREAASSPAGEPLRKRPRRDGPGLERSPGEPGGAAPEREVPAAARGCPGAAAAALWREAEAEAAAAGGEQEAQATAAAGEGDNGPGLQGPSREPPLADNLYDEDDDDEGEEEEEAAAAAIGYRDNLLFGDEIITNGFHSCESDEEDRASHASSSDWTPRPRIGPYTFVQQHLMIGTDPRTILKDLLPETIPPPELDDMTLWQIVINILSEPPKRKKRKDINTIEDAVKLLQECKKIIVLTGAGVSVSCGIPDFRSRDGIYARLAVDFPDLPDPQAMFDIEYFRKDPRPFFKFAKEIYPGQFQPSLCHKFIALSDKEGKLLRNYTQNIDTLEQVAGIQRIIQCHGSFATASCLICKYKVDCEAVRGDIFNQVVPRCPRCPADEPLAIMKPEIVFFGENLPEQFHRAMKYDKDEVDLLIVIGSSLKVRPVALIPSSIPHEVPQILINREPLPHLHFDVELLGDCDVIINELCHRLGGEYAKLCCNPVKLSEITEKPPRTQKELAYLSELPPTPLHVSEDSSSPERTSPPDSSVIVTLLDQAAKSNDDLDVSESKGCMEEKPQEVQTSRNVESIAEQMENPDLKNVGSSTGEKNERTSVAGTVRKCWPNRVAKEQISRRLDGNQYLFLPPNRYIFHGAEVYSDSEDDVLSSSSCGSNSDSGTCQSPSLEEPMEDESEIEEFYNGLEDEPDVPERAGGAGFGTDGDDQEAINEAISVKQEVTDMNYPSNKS
In words: Inhibition of human SIRT1 at 25 uM. An outline of the steps: (§3)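 Fluorescent two-stage assay. SIRT1 (1 U/well) or SIRT2 (5 U/well) with Fluor de Lys-SIRT1/2 substrate, NAD+ and compound at 25 µM, 37 °C for 2 h. Developer II containing nicotinamide then stopped the reaction and generated signal, read at ex 360/em 460 nm.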

Experiment [5] has as its system U-937. Kind of experiment: Induction of granulocytic differentiation in human U937 cells assessed as CD11c expression at 1 uM after 30 hrs. The format is functional. As to conditions: 5 uM, in the assay text read “at 5 uM” for “at 1 uM”. The procedure, abridged:
as §1

Experiment [6] concerns the target Protein arginine N-methyltransferase 1 (Homo sapiens) (UniProt Q99873). Kind of experiment: Inhibition of human recombinant PRMT1 assessed as nuclear ribonucleoprotein Npl3p methylation at 100 uM. The procedure, abridged: (§4)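 Recombinant enzymes (0.2 µg) with substrate (0.5 µg: Npl3p for PRMT1, PABP1 for CARM1, histone H3 for SET7), 0.5 µM [3H]AdoMet and 100 µM compound in PBS pH 7.4 with 3.3% v/v DMSO, 90 min at 30 °C. Products separated by 10% SDS-PAGE, transferred to PVDF, detected by fluorography on film overnight.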

Experiment [7] deals with T2, Histone-arginine methyltransferase CARM1 (Homo sapiens) (UniProt Q86X55).
T2 sequence (whole entry): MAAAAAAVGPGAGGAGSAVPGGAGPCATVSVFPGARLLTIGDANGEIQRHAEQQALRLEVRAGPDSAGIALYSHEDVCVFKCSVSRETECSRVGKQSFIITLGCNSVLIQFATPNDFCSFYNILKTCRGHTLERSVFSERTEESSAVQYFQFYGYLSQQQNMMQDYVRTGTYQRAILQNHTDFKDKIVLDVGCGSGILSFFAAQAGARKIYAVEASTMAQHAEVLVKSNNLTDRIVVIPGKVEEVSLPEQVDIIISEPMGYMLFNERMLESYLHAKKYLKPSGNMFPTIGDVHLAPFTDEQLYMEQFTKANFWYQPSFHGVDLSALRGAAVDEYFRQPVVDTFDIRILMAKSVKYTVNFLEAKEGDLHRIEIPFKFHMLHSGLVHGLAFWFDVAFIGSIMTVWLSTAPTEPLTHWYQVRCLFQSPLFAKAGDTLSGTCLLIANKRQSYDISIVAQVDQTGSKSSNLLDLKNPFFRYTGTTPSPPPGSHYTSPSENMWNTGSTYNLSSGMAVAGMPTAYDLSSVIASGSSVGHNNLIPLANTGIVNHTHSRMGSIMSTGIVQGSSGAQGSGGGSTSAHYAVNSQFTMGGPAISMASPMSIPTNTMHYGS
In words: Inhibition of human recombinant CARM1 assessed as poly(A) binding protein 1 methylation at 100 uM. The procedure, abridged:
as §4

Experiment [8] has as its system U-937. In words: Inhibition of human p300/CBP in U937 cells at 50 uM assessed as histone H3 acetylation. The experiment is classed as cell-based. The procedure, abridged: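 Source was U937 nuclear extract (10 µg per assay) as p300/CBP HAT, with histone H3 substrate and compound at 50 µM or DMSO control for 90 min. Acetyl-H3 detected by indirect ELISA, quantified against acetylated H3 peptide standard curves, […].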

Experiment [9] relates to U-937. In words: Inhibition of histone H4R3 methylation in human U937 cells at 50 uM after 24 hrs. The experiment is classed as functional, cell-based. The procedure, abridged: as §2
In experiment [10] the target is T3, NAD-dependent protein deacetylase sirtuin-2 (Homo sapiens) (UniProt Q8IXJ6).
T3 sequence (whole entry): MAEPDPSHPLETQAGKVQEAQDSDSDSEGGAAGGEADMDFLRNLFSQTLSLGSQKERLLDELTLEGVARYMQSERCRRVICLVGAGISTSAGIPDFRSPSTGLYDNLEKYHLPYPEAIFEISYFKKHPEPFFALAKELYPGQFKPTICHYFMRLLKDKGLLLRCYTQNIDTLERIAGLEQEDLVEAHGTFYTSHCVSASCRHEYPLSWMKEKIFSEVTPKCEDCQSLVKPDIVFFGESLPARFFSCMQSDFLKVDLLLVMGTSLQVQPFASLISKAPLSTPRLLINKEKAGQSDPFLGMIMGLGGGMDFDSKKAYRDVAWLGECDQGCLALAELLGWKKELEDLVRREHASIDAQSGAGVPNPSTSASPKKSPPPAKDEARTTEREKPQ
In words: Inhibition of human SIRT2 at 25 uM. The procedure, abridged: as §3

In experiment [11] the target is Protein arginine N-methyltransferase 1 (Homo sapiens) (UniProt Q99873). In words: Inhibition of human recombinant PRMT1 assessed as histone H4 methylation at 50 uM.
The target of experiment [12] is T4, Histone-lysine N-methyltransferase SETD7 (Homo sapiens) (UniProt Q8WTS6).
T4 sequence (whole entry): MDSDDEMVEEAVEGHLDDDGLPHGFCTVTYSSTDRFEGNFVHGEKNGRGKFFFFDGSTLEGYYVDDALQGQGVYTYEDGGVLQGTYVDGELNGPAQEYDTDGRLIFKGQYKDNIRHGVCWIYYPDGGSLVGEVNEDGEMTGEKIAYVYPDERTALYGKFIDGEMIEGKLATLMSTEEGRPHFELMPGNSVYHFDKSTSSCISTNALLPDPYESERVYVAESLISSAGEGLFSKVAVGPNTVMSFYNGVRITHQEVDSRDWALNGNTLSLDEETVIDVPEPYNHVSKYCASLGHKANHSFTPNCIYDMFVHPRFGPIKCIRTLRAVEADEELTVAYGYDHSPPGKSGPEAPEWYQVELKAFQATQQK
Kind of experiment: Inhibition of human recombinant SET7 assessed as histone H3 protein methylation at 100 uM. An outline of the steps:
as §4

For experiment [13], the target named is RmtA (Emericella nidulans, UniProt Q5VLE3). In words: Inhibition of Aspergillus nidulans RmtA. The procedure, abridged: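 Enzyme was GST-RmtA fusion expressed in E. coli BL21 and glutathione-affinity purified (500 ng), preincubated with compound for 15 min at room temperature. Then 20 µg chicken erythrocyte core histones and 0.55 µCi [3H]AdoMet were added, 30 min at 30 °C. Stopped with 25% TCA, filtered, counted by liquid scintillation.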

Experiment [14] has as its system U-937. Kind of experiment: Inhibition of histone H3K4 methylation in human U937 cells at 50 uM after 24 hrs. The experiment is classed as functional, cell-based. The procedure, abridged:
as §2

RmtA, sequence (Q5VLE3 whole entry, the tested form may be a part): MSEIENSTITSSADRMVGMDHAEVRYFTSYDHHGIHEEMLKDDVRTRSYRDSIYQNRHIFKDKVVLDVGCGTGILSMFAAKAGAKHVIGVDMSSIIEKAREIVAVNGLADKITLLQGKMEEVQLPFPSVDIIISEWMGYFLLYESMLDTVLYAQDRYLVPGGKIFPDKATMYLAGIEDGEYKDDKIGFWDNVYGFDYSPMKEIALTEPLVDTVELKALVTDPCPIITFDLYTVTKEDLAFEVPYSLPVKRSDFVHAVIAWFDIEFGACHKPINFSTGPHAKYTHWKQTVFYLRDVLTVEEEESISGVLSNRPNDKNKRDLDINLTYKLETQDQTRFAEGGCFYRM
Protein arginine N-methyltransferase 1 (Homo sapiens), sequence (Q99873 whole entry, looked up): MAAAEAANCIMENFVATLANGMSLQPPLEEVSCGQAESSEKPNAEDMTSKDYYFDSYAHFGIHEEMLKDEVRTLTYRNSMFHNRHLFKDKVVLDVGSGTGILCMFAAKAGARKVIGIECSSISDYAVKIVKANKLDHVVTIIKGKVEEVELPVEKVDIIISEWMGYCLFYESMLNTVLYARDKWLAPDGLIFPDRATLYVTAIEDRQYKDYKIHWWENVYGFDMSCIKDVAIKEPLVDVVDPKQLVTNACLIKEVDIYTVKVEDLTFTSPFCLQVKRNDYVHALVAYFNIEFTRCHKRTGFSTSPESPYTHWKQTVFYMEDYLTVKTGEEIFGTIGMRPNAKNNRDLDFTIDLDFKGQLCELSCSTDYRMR

With `CC(NC(=O)c1ccccc1/N=C/c1c(O)ccc2ccccc12)c1ccccc1` (centres undefined) [SIRTINOL], the Activity in experiment [1] and in experiment [2] was 7.5% each time.
Regarding `O=C(Nc1cccc(NC(=O)c2cc(Br)c(O)c(Br)c2)c1)c1cc(Br)c(O)c(Br)c1`, the outcome in [3], in experiment [6], in [7], in [9] and in [12] was Active. Also, the inhibition worked out at 2% in [4], 83% in [8], 0% in experiment [10] and 86% in experiment [11]. Further, in [5], the result was inactive. The IC50 in experiment [13] is 61.4 µM.
For `O=C(/C=C/c1ccc(O)c(Br)c1)c1cc(Br)c(O)c(Br)c1`, the result in [3], in experiment [9] and in experiment [14] was Active. For the same compound, the inhibition in [4] came out at 35%; in experiment [8], 0%; in experiment [10] it was 38%; in experiment [11] it was 36%. For the same compound, the outcome in [6] and in [7] was inactive. In addition, the IC50 in [13] is 40 µM.
Regarding `O=C(/C=C/c1cc(Br)c(O)c(Br)c1)c1cc(Br)c(O)c(Br)c1`, the result in experiment [3], in experiment [9] and in experiment [14] was Active. Besides, the inhibition in experiment [4] was found to be 35%; in experiment [8] it was 16%; in experiment [10] it was 37%; in [11] it was 61%. Also, the outcome in experiment [6] and in [7] was inactive. The compound further showed an IC50 in experiment [13] of 29 µM.
As to `O=C(Nc1cc(Br)c(O)c(Br)c1)c1cccc(C(=O)Nc2cc(Br)c(O)c(Br)c2)c1`, the outcome in experiment [3], in experiment [6], in [7], in [9] and in experiment [12] was Active. For the same compound, the inhibition is 13% in experiment [4], 81% in experiment [8], 9% in experiment [10] and 38% in experiment [11]. Further, in [5], the result was inactive. The compound also displayed an IC50 in experiment [13] of 13.8 µM.
Consider `O=C1/C(=C/c2ccc(O)c(Br)c2)COC/C1=C\c1ccc(O)c(Br)c1`, for which the result in experiment [3], in experiment [7], in experiment [9] and in experiment [14] was Active. In addition, the outcome in [6] and in [12] was inactive. This compound also registered a concentration for half-maximal inhibition (IC50) in experiment [13] of 132 µM.
Turning to `O=C(/C=C/c1cc(Br)c(O)c(Br)c1)c1ccc(C(=O)/C=C/c2cc(Br)c(O)c(Br)c2)cc1`, the result in [3], in experiment [6], in experiment [7], in [9] and in experiment [12] was Active. Also, the inhibition was found to be 45% in experiment [4], 0% in [8], 56% in experiment [10] and 31% in [11]. Besides, in [5], the result was inactive. This compound returned a half-inhibitory concentration (IC50) in [13] of 37 µM.
Turning to `O=C1/C(=C/c2ccc(O)c(Br)c2)Cc2ccccc2/C1=C\c1ccc(O)c(Br)c1`, the result in [3], in [7], in experiment [9] and in experiment [14] was Active. Besides, the outcome in experiment [6] and in [12] was inactive. Besides, the IC50 in experiment [13] worked out at 92 µM.
For `O=C(/C=C/c1ccc(O)c(Br)c1)/C=C/c1ccc(O)c(Br)c1`, the result in [3], in experiment [4], in [8], in experiment [9], in experiment [10] and in experiment [11] was inactive. Moreover, in experiment [14], the outcome was inactive. The result in [6] and in experiment [7] was Active. The same compound came in with a half-maximal inhibitory concentration (IC50) in experiment [13] of 162 µM.
